Source: ChEMBL document CHEMBL3297654, “Synthesis, antimicrobial and cytotoxic activities, and structure-activity relationships of gypsogenin derivatives against human cancer cells” (Eur J Med Chem, 2014)
The source made the active and inactive calls. The rule behind the calls is not given here.

Key:
Bacillus subtilis = assay: Antimicrobial activity against Bacillus subtilis ATCC 6633 assessed as zone of inhibition at 10 mg by disk diffusion test; assay type: functional, organism-based
Enterococcus faecalis = assay: Antimicrobial activity against Enterococcus faecalis ATCC 29212 assessed as zone of inhibition at 10 mg for 24 hrs at 37 degC by disk diffusion test; assay type: functional; conditions: ATCC 29212, 24 h, read-out: DIZ
Method in brief: (§1)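 Agar well diffusion following NCCLS disc susceptibility guidance. Compounds were held as 1000 µg/mL stocks in DMSO. Broth cultures (18–24 h) were adjusted to 0.5 McFarland (1×10^8 cells/mL) and spread on Mueller Hinton agar. A 6 mm well was cut and filled with 30 µL compound. Plates were incubated 24 h at 37 °C, and the inhibition zone diameter was measured in mm.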

Bacillus thuringiensis = assay: Antimicrobial activity against Bacillus thuringiensis assessed as zone of inhibition at 10 mg for 24 hrs at 30 degC by disk diffusion test; assay type: functional, organism-based
Method in brief: (§2)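 Well diffusion on Mueller Hinton agar per NCCLS disc susceptibility tests. DMSO stocks were 1000 µg/mL. Bacterial broth cultures (18–24 h) were adjusted to 0.5 McFarland, about 1×10^8 cells/mL. A 6 mm well received 30 µL compound. Incubation was 24 h at 30 °C, and zone diameters were read in mm. B. thuringiensis was a fecal clinical isolate grown in nutrient broth.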

Proteus vulgaris = assay: Antimicrobial activity against Proteus vulgaris ATCC 33420 assessed as zone of inhibition at 10 mg by disk diffusion test; assay type: functional, organism-based
Pseudomonas aeruginosa = assay: Antimicrobial activity against Pseudomonas aeruginosa ATCC 35032 assessed as zone of inhibition at 10 mg for 24 hrs at 37 degC by disk diffusion test; assay type: functional, organism-based; method in brief: as §1
Klebsiella pneumoniae = assay: Antimicrobial activity against Klebsiella pneumoniae ATCC 13882 assessed as zone of inhibition at 10 mg for 24 hrs at 37 degC by disk diffusion test; assay type: functional, organism-based; method in brief: as §1
Bacillus cereus = assay: Antimicrobial activity against Bacillus cereus ATCC 11778 assessed as zone of inhibition at 10 mg for 24 hrs at 30 degC by disk diffusion test; assay type: functional, organism-based; method in brief: as §2
Escherichia coli = assay: Antimicrobial activity against Escherichia coli ATCC 25922 assessed as zone of inhibition at 10 mg for 24 hrs at 37 degC by disk diffusion test; assay type: functional, organism-based
Micrococcus luteus = assay: Antimicrobial activity against Micrococcus luteus ATCC 9341 assessed as zone of inhibition at 30 mg for 24 hrs at 30 degC by disk diffusion test; assay type: functional; conditions: ATCC 9341, 24 h, read-out: DIZ

CC1(C)S[C@@H]2[C@H](NC(=O)[C@H](N)c3ccccc3)C(=O)N2[C@H]1C(=O)O [AMPICILLIN]
diameter of the inhibition zone (DIZ) (Bacillus subtilis): inactive | zone of inhibition at 10000 µg/disc (Enterococcus faecalis): 14 mm | diameter of the inhibition zone (DIZ) (Bacillus thuringiensis): inactive | diameter of the inhibition zone (DIZ) (Proteus vulgaris): inactive | diameter of the inhibition zone (DIZ) (Pseudomonas aeruginosa): inactive | diameter of the inhibition zone (DIZ) (Klebsiella pneumoniae): inactive | diameter of the inhibition zone (DIZ) (Bacillus cereus): inactive | diameter of the inhibition zone (DIZ) (Escherichia coli): inactive

O=C(N[C@H](CO)[C@H](O)c1ccc([N+](=O)[O-])cc1)C(Cl)Cl [CHLORAMPHENICOL]
zone of inhibition at 30000 µg/disc (Micrococcus luteus): 25 mm
